Shown are actives, neighbours in structure and some others; about 1.5% of the full set was active somewhere.
CXCR6 block = CXCR6 (human) receptor inhibition; CHO-K1 PathHunter CXCR6 beta-arrestin, luminescence; inhibition, % at 20 µM; 360,000 compounds, 0.36% hits; O00574; AID 602244; in the data active = inhibition above about 34%, passing the limit was not always enough;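 note: antagonist mode with CXCL16 agonist at 10 nM final; 0% = 10 nM CXCL16 with DMSO and 100% = unstimulated wells without agonist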
APJ antag = APJ receptor antagonism; P35414; CHO-K1 APJ beta-arrestin complementation, luminescence; inhibition, % at 20 µM; 330,000 compounds, 0.32% hits; AID 2521;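 active = inhibition above about 40% at 20 µM, limit read from the data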;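 note: cells challenged with 10 nM apelin-13 agonist together with compound; plate controls were apelin-13 plus DMSO wells for no effect and DMSO wells lacking apelin-13 for full effect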
EBI2 antag = blocks human EBI2 receptor beta-arrestin signaling | P32249 | 360,000 compounds, 0.81% hits | inhibition, % at 5 µM | AID 651636 | EBI2 beta-arrestin recruitment, luminescence, 7a,25-OHC stimulated; in the data active = inhibition above about 38%;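 note: enzyme fragment complementation signal reports receptor beta-arrestin coupling in cells; 0% = agonist plus DMSO wells and 100% = wells without agonist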
Target sequence (P32249 whole entry, looked up, the tested form may be a part): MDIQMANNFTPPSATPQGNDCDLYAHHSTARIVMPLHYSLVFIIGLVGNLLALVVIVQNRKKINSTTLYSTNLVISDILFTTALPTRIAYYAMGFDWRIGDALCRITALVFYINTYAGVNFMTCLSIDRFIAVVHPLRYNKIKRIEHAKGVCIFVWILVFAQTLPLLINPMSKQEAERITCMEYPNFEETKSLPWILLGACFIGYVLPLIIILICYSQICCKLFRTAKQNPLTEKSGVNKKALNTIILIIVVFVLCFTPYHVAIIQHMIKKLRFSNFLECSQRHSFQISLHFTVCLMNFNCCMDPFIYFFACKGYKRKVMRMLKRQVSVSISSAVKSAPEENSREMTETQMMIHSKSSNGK
CCR6 antag = blocks CCL20-driven beta-arrestin recruitment at human CCR6; P51684; CHO-K1 CCR6 PathHunter beta-arrestin, luminescence, CCL20-stimulated; inhibition, % at 20 µM; 340,000 compounds, 0.49% hits;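 active = compounds whose inhibition of the agonist-driven luminescence signal at 20 µM reaches about 50%, limit read from the data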;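 note: cells stimulated with CCL20 at 14 nM final; plate controls were DMSO with CCL20 for no effect and DMSO without agonist for full effect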
APJ agonist = APJ receptor agonism. 330,000 compounds, 0.11% hits. AID 2520. CHO-K1 APJ PathHunter beta-arrestin, luminescence; 0% DMSO wells, 100% apelin. activation, % at 20 µM;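 active = activation more than six SD over the plate average, tested at 20 µM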;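 note: 0% = DMSO alone and 100% = apelin-13 at 10 nM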
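Assay system: engineered CHO-K1 APJ arrestin reporter cells; Amount: 1000 CHO-K1 reporter cells seeded per well; Dosing: one dose, 20 µM compound, 1% DMSO; Times: compound stimulation 90 min at 25 °C, detection 60 min; Measured by: luminescent beta-gal fragment complementation, chemiluminescent substrate; Read-out: APJ–arrestin association signal; Controls: DMSO vs Apelin-13 10 nM.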
hiPSC survival = enhancers of human iPSC single-cell survival; hiPSC single-cell survival, ATPlite luminescence; 100% = ROCK inhibitor wells, 0% = DMSO; survival enhancement, % at 20 µM; 360,000 compounds, 0.044% hits; AID 602274; in the data active = survival enhancement above about 18%;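 note: cells exposed to compounds for 16 hours before the ATP read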
EBI2 conf = confirmation of human EBI2 receptor antagonists. shares compounds with EBI2 antag. EBI2 beta-arrestin luminescence, 7a,25-OHC antagonism. inhibition, % at 5 µM. 2,400 compounds, 29% hits. AID 651997;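 active = inhibition of at least 50%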
EBI2 agonist = counter-screen for EBI2 antagonists: EBI2 agonist activity; activation, % at 5 µM; 2,400 tested, under 10 active; EBI2-expressing cells, agonist mode, luminescence, 60 min; 0% vehicle, 100% 7α,25-dihydroxycholesterol control; shares compounds with EBI2 antag;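 active = activation of at least 50%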
bGal counter = beta-galactosidase inhibition counter-screen | shares compounds with EBI2 antag | purified beta-galactosidase, luminescent Galacton Star, 15 min | inhibition, % at 5 µM | 2,400 compounds, 1% hits | AID 652176;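 active = replicate-average signal at least 3 plate SD below neutral wells, shown as high inhibition, flagging enzyme-inhibiting false positives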;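 note: 0% = DMSO wells with enzyme and 100% = wells lacking enzyme; higher means stronger loss of beta-gal luminescence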
* hit, by the source's call.

For Cc1ccc(CN2CC(N3CCCCC3)CS2(=O)=O)cc1 (stereo not drawn) the results were CXCR6 block -5, EBI2 antag 0 and hiPSC survival 1.
Screening CN1CCN(c2ccc(NC(=O)COc3ccccc3[N+](=O)[O-])cc2)CC1 returned CXCR6 block 7, APJ antag -1, EBI2 antag -8, CCR6 antag -3, APJ agonist -1 and hiPSC survival 0.
Screening O=C(/C=C/c1ccc(Br)cc1)NC1CCCCCC1 returned CXCR6 block -2, APJ antag 12, EBI2 antag 64*, CCR6 antag 8, APJ agonist -2, hiPSC survival 0, EBI2 conf 61*, EBI2 agonist -1 and bGal counter 9.
For O=C(O)c1cc(N2C(=O)CCC2=O)ccc1Cl the results were CXCR6 block -5, APJ antag 8, EBI2 antag -6, CCR6 antag 4, APJ agonist -1 and hiPSC survival 0.
For O=C(NCCOc1ccc(Cl)cc1)c1cccc(S(=O)(=O)N2CCCC2)c1 the results were CXCR6 block -6, APJ antag 15, EBI2 antag 56*, CCR6 antag 15, APJ agonist -2, hiPSC survival 0, EBI2 conf 47, EBI2 agonist -1 and bGal counter -10.
Screening COc1ccc([C@H]2CC(=O)C=C(C#CC(C)(C)C)C2)cc1 returned CXCR6 block -18, APJ antag -12, EBI2 antag 66*, CCR6 antag 14, APJ agonist 1, hiPSC survival -2, EBI2 conf 67*, EBI2 agonist 0 and bGal counter -11.
Screening COc1ccc(S(=O)(=O)Nc2cccc3c2O[C@H](CN(C)C(=O)Nc2c(C)noc2C)[C@@H](C)CN([C@H](C)CO)C3=O)cc1 returned CXCR6 block 6, APJ antag -2, EBI2 antag -11, CCR6 antag 8, APJ agonist -2 and hiPSC survival 0.
CCN(CC)C(=O)c1ccc(-c2ccccc2)cc1 was read as CXCR6 block -3, APJ antag -8, EBI2 antag 12, CCR6 antag 5, APJ agonist -3 and hiPSC survival 1.
Screening CCc1cc(-c2nc(N)ncc2-c2ccc(Br)cc2)c(O)cc1OC returned CXCR6 block 4, APJ antag 7, EBI2 antag 77*, CCR6 antag -7, APJ agonist -1, hiPSC survival 2, EBI2 conf 48, EBI2 agonist -1 and bGal counter -6.
`CC1=CC(C)(C)Nc2ccc(OC(=O)c3cccnc3)cc21` gave CXCR6 block 21, APJ antag 39, EBI2 antag -16, CCR6 antag 29, APJ agonist -8 and hiPSC survival -5.
Cc1cccc(C)c1-n1nnnc1C(c1ccnc2ccccc12)N1CCCC1 (stereo not drawn) was read as CXCR6 block 8, EBI2 antag 6 and hiPSC survival 1.
`O=C(c1ccc2ccccc2c1)N1CCN(c2ccccn2)CC1` gave CXCR6 block 9, APJ antag 0, EBI2 antag 56*, CCR6 antag 3, APJ agonist -2, hiPSC survival 1, EBI2 conf 42, EBI2 agonist 1 and bGal counter 9.
COc1cc([N+](=O)[O-])cc(/C=C2/SC(=S)N(Cc3ccccc3)C2=O)c1O was read as CXCR6 block 39, EBI2 antag 11, CCR6 antag 45 and hiPSC survival 0.
For Cc1ccc(C(=O)N2CCN(c3ccccn3)CC2)cc1 the results were CXCR6 block -8, APJ antag -12, EBI2 antag 0, CCR6 antag 4, APJ agonist -6 and hiPSC survival 0.
For CCN(C(=O)COC(=O)c1ccc([N+](=O)[O-])o1)C1CCCCC1 the results were CXCR6 block -20, APJ antag 4, EBI2 antag -30, CCR6 antag -9, APJ agonist 5 and hiPSC survival 0.
`CC(=O)Nc1ccc(S(=O)(=O)N2CCC(C(=O)NCCc3c[nH]c4ccccc34)CC2)cc1` gave CXCR6 block 5, APJ antag 1, EBI2 antag 49*, CCR6 antag -1, APJ agonist 1, hiPSC survival 0, EBI2 conf 21, EBI2 agonist 1 and bGal counter 5.
`Cc1ccc(N2C(=O)C3C4C=CC(CC4)C3C2=O)cc1[N+](=O)[O-]` (stereo not drawn) gave CXCR6 block 3, APJ antag -15, EBI2 antag 9, CCR6 antag -2, APJ agonist -2 and hiPSC survival 1.
COc1ccc(CCNC(=O)/C=C/c2cc(OC)c(OC)c(OC)c2)cc1OC was read as CXCR6 block -2, APJ antag 8, EBI2 antag 37*, CCR6 antag 8, APJ agonist -3, hiPSC survival 1, EBI2 conf 18, EBI2 agonist 1 and bGal counter 11.
For CCC(C(=O)c1ccc2ncccc2c1)c1ccccc1 (stereo not drawn) the results were CXCR6 block -2, APJ antag 10, EBI2 antag 61*, CCR6 antag 10, APJ agonist -4, hiPSC survival -2, EBI2 conf 46, EBI2 agonist 1 and bGal counter -3.
For Cc1ccc(C)c(N2CCN(C(=O)c3csc4ccccc34)CC2)c1 the results were CXCR6 block 2, APJ antag 19, EBI2 antag 48*, CCR6 antag 15, APJ agonist -5, hiPSC survival 0, EBI2 conf 32, EBI2 agonist 1 and bGal counter 3.
CCC(=O)Nc1ccc(C2=Nn3c(nnc3C(C)C)SC2)cc1 was read as CXCR6 block 0, APJ antag 9, EBI2 antag -4, CCR6 antag 6, APJ agonist 0 and hiPSC survival 1.
`Cc1nc(NC(=O)CSc2nnc(-c3ccccc3)c(-c3ccccc3)n2)c(Cl)cc1Cl` gave CXCR6 block 6, APJ antag 5, EBI2 antag 42*, CCR6 antag 13, APJ agonist -2, hiPSC survival -1, EBI2 conf 25, EBI2 agonist 1 and bGal counter 3.
